Sampled rows, rich in hits. Any-hit rate of the full collection: about 1.8%.
Casp6 inh – inhibitors of human caspase-6; P55212; purified caspase-6, Z-VEID-R110 cleavage fluorescence; inhibition, % at 12.5 µM; 0.53% of 350,000 active; AID 686996;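 active means mean inhibition across replicates at least about 35%, with every replicate also reaching that limit, limit read from the data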;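 further: 0% = median of neutral control wells and 100% = no fluorescence left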
LEDGF integ inh – blocks HIV-1 LEDGF/p75-dependent DNA integration; inhibition, % at 3.7 µM; AID 743269; TR-FRET IN-LEDGF/p75 DNA integration, Eu/Cy5; 0.64% of 370,000 active;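 active means inhibition above the screen-wide mean plus 3 SD, cut at about 13% in these data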;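 further: signal is the Cy5 over europium emission ratio at 671 and 618 nm; 0% = plate median of compound wells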
UHRF1 MBD2 ctr – UHRF1 methyl-DNA binding inhibition; UHRF1 binding to methylated oligo, TR-FRET; Q96T88; AID 687016; inhibition, % at 4.4 µM; 0.75% of 370,000 active; in the data active means inhibition above about 21%;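 further: UHRF1 SRA domain binding a hemimethylated CpG hairpin DNA probe; 0% = median of test compound wells and 100% = reference inhibitor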
MBD2 DNA inh – MBD2-methylated oligo binding inhibition | Q9UBB5 | TR-FRET, MBD2 binding to methylated oligonucleotide | inhibition, % at 4.4 µM | 0.31% of 370,000 active | AID 686964; in the data active means inhibition above about 13%
NSD2 inh – NSD2 (human) methyltransferase inhibition. 0.54% of 310,000 active. NSD2 peptide methylation, AlphaScreen, 120 min. inhibition, % at 12.5 µM. AID 743445; in the data active means inhibition above about 50%
TDP2 inh – TDP2 (human) inhibition, absorbance primary screen | O95551 | recombinant TDP2, T5PNP hydrolysis, p-nitrophenol absorbance 415 nm | inhibition, % at 12.8 µM | 0.34% of 370,000 active | AID 720702;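 active means inhibition above the mean of all tested compounds plus 3 SD, set per campaign, cut at about 25% in these data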;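 further: 0% = DMSO with enzyme and 100% = buffer with substrate but no TDP2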
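System – recombinant human TDP2 · Amount – 120 nM TDP2 per well · Buffer or medium – Mg2+-containing Tris-HCl buffer, pH 7.5 · Reagent – T5PNP substrate, 5 mM · Dosing – 12.8 µM single point, 1% DMSO · Incubation – 2 h at 37 °C · Measured by – epi absorbance · Read-out basis – percent inhibition · Benchmarks – high control without enzyme, low control DMSO plus TDP2 · Repeats – singlicate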
Active calls of the source: *.

Results for Cc1ccc(/C(N)=N/OC(=O)Cc2cccc3ccccc23)cc1 ?
Casp6 inh: 0; LEDGF integ inh: 0; UHRF1 MBD2 ctr: 24*; MBD2 DNA inh: 6; NSD2 inh: 0; TDP2 inh: -8

Results for CCOc1ccc(Nc2nc(N3CCOCC3)nc(N3CCOCC3)n2)cc1 ?
Casp6 inh: 41*; LEDGF integ inh: 0; UHRF1 MBD2 ctr: -3; MBD2 DNA inh: -7; NSD2 inh: -1; TDP2 inh: 11

How did O=C(CSCCc1ccccn1)Nc1ccccn1 do in these assays?
LEDGF integ inh: 1; UHRF1 MBD2 ctr: 1; MBD2 DNA inh: 3; NSD2 inh: 2; TDP2 inh: 6

How did CCCNC(=O)N1CC(=O)N2[C@H](C1)[C@@H](c1ccc(-c3cccc(C)c3)cc1)[C@@H]2CO do in these assays?
Casp6 inh: -1

What do the screens show for `Cc1ccc(-c2nc3c4ccccc4ccn3c2CC2CCCCC2)cc1`?
Casp6 inh: -3; LEDGF integ inh: 0; UHRF1 MBD2 ctr: 20; MBD2 DNA inh: 12; TDP2 inh: 0

How did CN1CCN(C(=O)c2cc3c(c(-c4cccc(-c5cccc(F)c5)c4)n2)[C@@H](CCO)N(S(=O)C(C)(C)C)C3)CC1 (some centres undefined) do in these assays?
Casp6 inh: 1

How did O=C(O)C/C(=C\c1cc(Cl)c2c(c1)OCO2)c1nc2ccccc2s1 do in these assays?
Casp6 inh: 60*; LEDGF integ inh: 4; UHRF1 MBD2 ctr: -1; MBD2 DNA inh: -8; NSD2 inh: 8; TDP2 inh: 9

Results for Cc1ccc(CCNC(=O)CCS(=O)(=O)c2ccc(Br)cc2)cc1 ?
Casp6 inh: 0; LEDGF integ inh: 4; UHRF1 MBD2 ctr: 24*; MBD2 DNA inh: 8; NSD2 inh: -5; TDP2 inh: 8

What do the screens show for `CCOc1ccc(Nc2nc(Cc3nnc(SCC(=O)NC4CCCCC4)n3C)cs2)cc1`?
LEDGF integ inh: -1; UHRF1 MBD2 ctr: -5; MBD2 DNA inh: 4; NSD2 inh: 3; TDP2 inh: 1

What do the screens show for `O=C(CN1C(=O)S/C(=C\c2ccc(-c3cc(C(=O)O)ccc3Cl)o2)C1=O)Nc1ccc2c(c1)OCO2`?
Casp6 inh: 1; LEDGF integ inh: 18*; UHRF1 MBD2 ctr: 17; MBD2 DNA inh: 6; TDP2 inh: -17

What do the screens show for `O=C(C[C@H]1CC[C@H]2[C@@H](COC[C@H](O)CN2Cc2nccs2)O1)NCc1ccc(F)cc1`?
Casp6 inh: -1

What do the screens show for `O=C(CCCCC(=O)NCc1cccs1)NCc1cccs1`?
LEDGF integ inh: 3; UHRF1 MBD2 ctr: 23*; MBD2 DNA inh: 12; NSD2 inh: -10; TDP2 inh: 12

Results for S=C(N/N=C/c1ccc2ncccc2c1)Nc1ccccc1 ?
Casp6 inh: -4; LEDGF integ inh: 0; UHRF1 MBD2 ctr: 32*; MBD2 DNA inh: -1; NSD2 inh: -26; TDP2 inh: 1

What do the screens show for `CCn1nc([N+](=O)[O-])c(C(C#N)c2nc3cc(C(F)(F)F)ccc3s2)c(Cl)c1=O` (centres undefined)?
LEDGF integ inh: 1; UHRF1 MBD2 ctr: -6; MBD2 DNA inh: 0; NSD2 inh: 54*; TDP2 inh: 22

Results for COc1ccccc1NCCC(=O)O ?
Casp6 inh: -1; LEDGF integ inh: 1; UHRF1 MBD2 ctr: -3; MBD2 DNA inh: 1; NSD2 inh: -2; TDP2 inh: 12

What do the screens show for `Cc1cccn2c(/C=N/OCc3cccc(F)c3)c(-c3ccc(Cl)cc3)nc12`?
LEDGF integ inh: -1; UHRF1 MBD2 ctr: 23*; MBD2 DNA inh: 8; NSD2 inh: 0; TDP2 inh: 10

How did O=C(COC(=O)/C=C/c1ccco1)NCc1ccco1 do in these assays?
Casp6 inh: 60*; LEDGF integ inh: 5; UHRF1 MBD2 ctr: 20; MBD2 DNA inh: 8; NSD2 inh: 5; TDP2 inh: 7

How did CCN1C(=O)N/C(=C/c2ccc(C)o2)C1=O do in these assays?
Casp6 inh: 42*; LEDGF integ inh: -1; UHRF1 MBD2 ctr: -2; MBD2 DNA inh: -8; NSD2 inh: 7; TDP2 inh: 11

What do the screens show for `Cc1ccc(SC2CCN(C(=O)C3CCC(=O)N(C4CC4)C3)CC2)cc1` (centres undefined)?
Casp6 inh: -3; LEDGF integ inh: 2; UHRF1 MBD2 ctr: 22*; MBD2 DNA inh: 7; NSD2 inh: 2; TDP2 inh: 17

Results for COC(=O)c1ccc2nc(C3CCCCC3)c(Cc3ccccc3C(F)(F)F)n2c1 ?
Casp6 inh: -2; LEDGF integ inh: 3; UHRF1 MBD2 ctr: 17; MBD2 DNA inh: 11; TDP2 inh: -5

How did O=C(O)c1ccc2c(c1)[C@@H]1C=CC[C@@H]1[C@H](c1ccccn1)N2 do in these assays?
LEDGF integ inh: 95*; UHRF1 MBD2 ctr: 98*; MBD2 DNA inh: 91*; TDP2 inh: 26*

What do the screens show for `COc1ccc(C2NC(c3ccc(OC)cc3OC)C(C)C(=O)C2C)c(OC)c1` (centres undefined)?
Casp6 inh: 55*; LEDGF integ inh: 5; UHRF1 MBD2 ctr: 2; MBD2 DNA inh: 0; NSD2 inh: 7; TDP2 inh: 5

How did COc1ccc([N+](=O)[O-])cc1NC(=O)C(C)Sc1nc(C)c(C)c(C)n1 (centres undefined) do in these assays?
LEDGF integ inh: 3; UHRF1 MBD2 ctr: 61*; MBD2 DNA inh: -1; NSD2 inh: -2; TDP2 inh: -4

What do the screens show for `COc1cc2c(C#N)c(N3CCN(C)CC3)nc(N)c2c(N)n1`?
LEDGF integ inh: 1; UHRF1 MBD2 ctr: -3; MBD2 DNA inh: 2; NSD2 inh: 24; TDP2 inh: 12

How did CN1C(=O)c2cc(NC(=O)c3cscn3)ccc2OC[C@H]2O[C@@H](CC(=O)N3CCOCC3)CC[C@@H]21 do in these assays?
Casp6 inh: -2

Results for O=c1c2ccccc2nc2n1C(CSCc1ccc(Cl)cc1Cl)CS2 (centres undefined) ?
LEDGF integ inh: 2; UHRF1 MBD2 ctr: 22*; MBD2 DNA inh: 8; NSD2 inh: 3; TDP2 inh: 3

How did COc1ccccc1NC(=O)N1C[C@@H](O)COC[C@@H]2O[C@@H](CC(=O)NCc3ccccc3)CC[C@H]21 do in these assays?
Casp6 inh: 3

What do the screens show for `COc1ccccc1N1CCN(C(=O)COc2cc(C)ccc2C)CC1`?
Casp6 inh: 1; LEDGF integ inh: -1; UHRF1 MBD2 ctr: 0; MBD2 DNA inh: -2; NSD2 inh: -2; TDP2 inh: -3
